Data reported in ChEMBL document CHEMBL1125585, “(Methoxyalkyl)thiazoles: a new series of potent, selective, and orally active 5-lipoxygenase inhibitors displaying high enantioselectivity” (J Med Chem, 1991).

Legend:
[1] = target: T1, Polyunsaturated fatty acid 5-lipoxygenase (Rattus norvegicus, UniProt P12527); assay: Compound was tested for the inhibition of 5-lipoxygenase (5-Lpo) in rat whole blood.; format: tissue-based
T1 sequence (P12527 whole entry): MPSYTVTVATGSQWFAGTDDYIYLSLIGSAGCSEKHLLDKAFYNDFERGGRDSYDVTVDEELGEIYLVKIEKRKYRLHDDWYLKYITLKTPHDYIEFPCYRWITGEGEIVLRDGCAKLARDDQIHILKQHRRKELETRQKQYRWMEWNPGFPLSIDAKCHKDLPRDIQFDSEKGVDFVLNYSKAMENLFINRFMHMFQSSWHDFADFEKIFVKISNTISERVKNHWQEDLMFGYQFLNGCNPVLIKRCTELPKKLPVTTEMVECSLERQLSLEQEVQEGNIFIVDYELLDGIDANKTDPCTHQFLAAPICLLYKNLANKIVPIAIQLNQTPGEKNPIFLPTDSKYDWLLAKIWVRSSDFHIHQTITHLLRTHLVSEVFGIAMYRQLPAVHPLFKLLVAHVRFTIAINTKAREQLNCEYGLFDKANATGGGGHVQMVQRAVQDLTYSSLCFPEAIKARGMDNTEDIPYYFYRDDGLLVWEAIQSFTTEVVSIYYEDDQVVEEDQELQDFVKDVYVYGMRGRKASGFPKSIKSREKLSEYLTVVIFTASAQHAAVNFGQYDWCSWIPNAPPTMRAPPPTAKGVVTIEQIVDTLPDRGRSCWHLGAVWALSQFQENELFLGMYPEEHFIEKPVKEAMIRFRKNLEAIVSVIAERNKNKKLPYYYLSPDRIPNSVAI
Summary of the method: (§1)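 Eicosanoid (LTB4, PGE2, TXB2) generation measured in vitro in heparinised rat or human whole blood; IC50s given ± SE with the number of determinations.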

[2] = target: T2, Polyunsaturated fatty acid 5-lipoxygenase (Mus musculus, UniProt P48999); assay: Inhibition of 5-lipoxygenase in mouse macrophages.
T2 sequence (P48999 whole entry): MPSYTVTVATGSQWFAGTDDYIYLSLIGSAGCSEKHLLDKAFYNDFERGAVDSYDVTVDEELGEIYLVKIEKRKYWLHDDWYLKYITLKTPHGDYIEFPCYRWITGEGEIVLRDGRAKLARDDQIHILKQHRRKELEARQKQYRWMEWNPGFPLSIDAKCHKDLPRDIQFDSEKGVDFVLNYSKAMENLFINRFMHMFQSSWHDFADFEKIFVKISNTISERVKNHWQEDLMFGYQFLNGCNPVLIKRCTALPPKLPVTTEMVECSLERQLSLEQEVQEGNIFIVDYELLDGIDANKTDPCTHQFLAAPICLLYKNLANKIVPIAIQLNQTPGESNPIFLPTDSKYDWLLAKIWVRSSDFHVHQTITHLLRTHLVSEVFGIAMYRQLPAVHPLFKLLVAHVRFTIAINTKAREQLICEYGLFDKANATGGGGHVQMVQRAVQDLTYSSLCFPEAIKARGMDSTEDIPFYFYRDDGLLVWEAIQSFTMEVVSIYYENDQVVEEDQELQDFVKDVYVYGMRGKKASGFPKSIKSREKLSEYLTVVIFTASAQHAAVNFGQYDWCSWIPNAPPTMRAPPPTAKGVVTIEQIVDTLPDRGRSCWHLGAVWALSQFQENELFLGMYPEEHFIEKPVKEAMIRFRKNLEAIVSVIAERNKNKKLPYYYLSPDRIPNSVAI
Summary of the method: (§2)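 LTC4 and PGE2 synthesis measured in plasma-free cultures of murine peritoneal macrophages.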

[3] = target: T3, Polyunsaturated fatty acid 5-lipoxygenase (Homo sapiens, UniProt P09917); assay: Inhibition of 5-lipoxygenase in human whole blood.; format: tissue-based; summary of the method: as §1
T3 sequence (P09917 whole entry): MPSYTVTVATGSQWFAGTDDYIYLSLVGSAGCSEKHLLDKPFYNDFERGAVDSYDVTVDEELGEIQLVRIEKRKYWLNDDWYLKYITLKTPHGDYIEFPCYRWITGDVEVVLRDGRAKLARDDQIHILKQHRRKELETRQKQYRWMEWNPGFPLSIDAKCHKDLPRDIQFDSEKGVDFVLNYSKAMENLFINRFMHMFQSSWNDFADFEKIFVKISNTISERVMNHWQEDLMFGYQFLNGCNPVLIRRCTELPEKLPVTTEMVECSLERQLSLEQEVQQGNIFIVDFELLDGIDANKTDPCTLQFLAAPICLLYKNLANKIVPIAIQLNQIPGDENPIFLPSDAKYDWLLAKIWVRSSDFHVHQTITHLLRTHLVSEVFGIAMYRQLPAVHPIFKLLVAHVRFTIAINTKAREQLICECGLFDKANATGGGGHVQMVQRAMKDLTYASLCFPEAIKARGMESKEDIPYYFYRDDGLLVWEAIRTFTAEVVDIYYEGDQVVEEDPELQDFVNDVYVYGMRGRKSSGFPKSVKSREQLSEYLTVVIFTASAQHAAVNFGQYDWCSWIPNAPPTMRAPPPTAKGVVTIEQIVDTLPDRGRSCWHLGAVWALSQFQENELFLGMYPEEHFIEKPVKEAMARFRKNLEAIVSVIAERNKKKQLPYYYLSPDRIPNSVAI

[4] = target: T1, Polyunsaturated fatty acid 5-lipoxygenase; assay: Compound was tested for the inhibition of 5-lipoxygenase (5-LPO) in rat basophilic leukemia (RBL) cells.; format: cell-based, RBL-1
Summary of the method: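 Cell-free 5-LPO activity was measured spectrophotometrically. The enzyme source was the high-speed supernatant of rat basophilic leukemia (RBL) cells.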

Homo sapiens [5] = species on record: Homo sapiens; assay: In vitro inhibition of LTB4 synthesis in human whole blood.; format: functional; summary of the method: as §1
Homo sapiens [6] = species on record: Homo sapiens; assay: In vitro inhibition of TXB2 synthesis in human whole blood.; format: functional; summary of the method: as §1
Mus musculus [7] = species on record: Mus musculus; assay: In vitro inhibition of LTC4 synthesis in plasma free mouse macrophages.; format: functional; summary of the method: as §2
Mus musculus [8] = species on record: Mus musculus; assay: In vitro inhibition of PGE-2 synthesis in plasma free mouse macrophages.; format: functional; summary of the method: as §2
Rattus norvegicus [9] = species on record: Rattus norvegicus; assay: In vitro inhibition of LTB4 synthesis in rat whole blood.; format: functional; summary of the method: as §1
Rattus norvegicus [10] = assay: Compound was evaluated ex vivo for inhibition of LTB4 synthesis in rat on oral administration.; format: functional
Summary of the method: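 Rats dosed orally at 1 mL/kg with a suspension made by mixing 300 µL of compound in DMSO into 15 mL of 0.5% hydroxypropyl methyl cellulose with 0.1% polysorbate 80. Controls got the same volume of vehicle. After 1 h the animals were killed and bled, and LTB4 and TXB2 synthesis was measured in the blood ex vivo, n = 5 per point.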

Rattus norvegicus [11] = species on record: Rattus norvegicus; assay: In vitro inhibition of TXB2 synthesis against rat whole blood.
Rattus norvegicus [12] = species on record: Rattus norvegicus; assay: In vitro inhibition of PGE-2 synthesis against rat whole blood.; format: functional; settings: in the assay text read “TXB2” for “PGE-2”; summary of the method: as §1

Structure (SMILES)	IC50 [2]	IC50 [3]	further results
CCCCCCCCCCOc1cccc(C(O)c2nc(C)c[nH]2)c1 (configuration not stated)			IC50 [1]: > 30000 nM
COC1(c2nccs2)CCc2ccc(OCc3ccc4ccccc4c3)cc21 (racemic)	14 nM	700 nM	IC50 [4]: 800 nM
COC1(c2nccs2)CCc2ccc(OCc3ccc4ccccc4c3)cc21 (single isomer, unassigned; (+))	< 30 nM	500 nM	IC50 [4]: 130 nM
CCC(O)(c1cccc(OCc2ccc(Cl)c(Cl)c2)c1)c1nccs1 (configuration not stated)		1100 nM	
CCC(OC)(c1cccc(OCc2ccc3ccccc3c2)c1)c1nc(C)cs1 (configuration not stated)	820 nM	~40000 nM	
COC1CCc2ccc(OCc3ccc4ccccc4c3)cc21 (configuration not stated)		> 40000 nM	
CCC(O)(c1cccc(OCC#Cc2ccccc2)c1)c1nccs1 (configuration not stated)	30 nM	1000 nM	
Cc1cnc(C(O)c2cccc(OCc3ccc4ccccc4c3)c2)[nH]1 (configuration not stated)			IC50 [1]: > 30000 nM
CCC(OC)(c1ccc(OCc2ccc3ccccc3c2)cc1)c1nccs1 (configuration not stated)		~40000 nM	
c1ccc2cc(COc3ccc4c(c3)C(c3nccs3)CC4)ccc2c1 (configuration not stated)		> 40000 nM	
CC(c1cc2ccccc2s1)N(O)C(N)=O (configuration not stated) [ZILEUTON]			IC50 (Homo sapiens [5]): 2000 nM; IC50 (Homo sapiens [6]): 25000 nM; IC50 (Mus musculus [7]): 1200 nM; IC50 (Mus musculus [8]): 27000 nM; IC50 (Rattus norvegicus [9]): 2000 nM; ED50 (Rattus norvegicus [10]): 5 mg/kg; IC50 (Rattus norvegicus [11]): 25000 nM
COC(C)(c1cccc(OCc2ccc3ccccc3c2)c1)c1nccs1 (stereo in doubt; 2p)	30 nM	700 nM	
COC(C)(c1cccc(OCc2ccc3ccccc3c2)c1)c1nccs1 (stereo in doubt; 2o)	2000 nM	~40000 nM	
CCC(O)(c1cccc(OC/C=C/c2ccccc2)c1)c1nccs1 (configuration not stated)	6 nM	800 nM	
CCC(O)(c1cccc(OCC#Cc2cccc(C)c2)c1)c1nccs1 (configuration not stated)		2500 nM	
COC(C)(c1cccc(OCc2ccc3ccccc3c2)c1)c1nccs1 (configuration not stated)	5 nM	500 nM	IC50 [1]: 800 nM
COC1(c2nccs2)CCc2c(OCc3ccc4ccccc4c3)cccc21 (configuration not stated)		> 40000 nM	
CCC(O)(c1cccc(OCCCc2ccccc2)c1)c1nccs1 (configuration not stated)		11000 nM	
CC(C)C(O)(c1cccc(OCc2ccc3ccccc3c2)c1)c1nccs1 (configuration not stated)	1000 nM	40000 nM	
CCC(OC)(c1cccc(OCc2cccc3ccccc23)c1)c1nccs1 (configuration not stated)		4800 nM	
OC(c1cccc(OCc2ccc3ccccc3c2)c1)c1nccs1 (configuration not stated)			IC50 [1]: 30000 nM
CCCC(O)(c1cccc(OCc2ccc3ccccc3c2)c1)c1nccs1 (configuration not stated)	80 nM	8800 nM	
COC(c1cccc(OCc2ccc3ccccc3c2)c1)c1nccs1 (configuration not stated)	300 nM	7000 nM	IC50 [1]: 6000 nM
Cc1cnc(C(C)(O)c2cccc(OCc3ccc4ccccc4c3)c2)s1 (configuration not stated)		~40000 nM	
CCC(OC)(c1cccc(OCc2ccc3ccccc3c2)c1)c1cscn1 (configuration not stated)		600 nM	
CCC(OC)(c1cccc(OCc2ccc3ccccc3c2)c1)c1cncs1 (configuration not stated)		6300 nM	
CCC(OC)(c1cccc(OCc2ccc3ccccc3c2)c1)c1nccs1 (configuration not stated) [ZM-211965]	8 nM		IC50 [1]: 500 nM; IC50 (Homo sapiens [5]): 400 nM; IC50 (Homo sapiens [6]): > 100000 nM; IC50 (Mus musculus [7]): 8 nM; IC50 (Mus musculus [8]): > 50000 nM; IC50 (Rattus norvegicus [9]): 500 nM; IC50 (Rattus norvegicus [12]): > 100000 nM; ED50 (Rattus norvegicus [10]): 10 mg/kg
CCC(OC)(c1nccs1)c1ccccc1OCc1ccc2ccccc2c1 (configuration not stated)		> 40000 nM	
COC1(c2nccs2)CCc2ccc(OCc3ccc4ccccc4c3)cc21 (single isomer, unassigned; (-))	1500 nM	> 40000 nM	IC50 [4]: > 20000 nM
CCC(OC)(c1cccc(OCc2ccc(F)c(F)c2)c1)c1nccs1 (configuration not stated)	800 nM	40000 nM	
